Results published in ChEMBL document CHEMBL1142114, “Kaurane diterpenoids from Isodon excisus inhibit LPS-induced NF-kappaB activation and NO production in macrophage RAW264.7 cells” (J Nat Prod, 2007).
pIC50: −log10 of the molar value. Active and inactive are the calls of the source. No cut-off for these calls is given here.

Tests used:
Format in all cases: functional, cell-based
[1] = tested on: RAW264.7; experiment: Inhibition of NF-kappaB activation in LPS-stimulated RAW264.7 cells after 24 hrs; settings: Mus musculus, RAW264.7, 24 h
Method in brief: (§1)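 RAW264.7 cells transfected with a reporter plasmid carrying eight kappaB elements driving secreted alkaline phosphatase, seeded 5 × 10^4 cells/well. After 3 h at 37 °C, cells were given compound (0.1–10 µM) plus LPS 1 µg/mL for 24 h. SEAP activity was read at 405 nm with p-nitrophenyl phosphate substrate in diethanolamine/MgCl2/L-homoarginine buffer. IC50 is relative to vehicle control, mean ± SD of three experiments.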

[2] = tested on: RAW264.7; experiment: Inhibition of NO production in LPS-stimulated RAW264.7 cells after 24 hrs; settings: Mus musculus, RAW264.7, 24 h
Method in brief: (§2)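 RAW264.7 cells (1 × 10^5/well) were stimulated with LPS 1 µg/mL for 24 h with or without compound (0.1, 0.3, 1, 3, 10 µM). Nitrite in the culture supernatant was measured with Griess reagent. The remaining cells were checked for viability by MTT. IC50 is relative to vehicle control, mean ± SD of three separate experiments.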

[3] = tested on: RAW264.7; experiment: Inhibition of NF-kappaB activation in LPS-stimulated RAW264.7 cells at 10 uM after 24 hrs; settings: Mus musculus; method in brief: as §1
[4] = tested on: RAW264.7; experiment: Inhibition of NO production in LPS-stimulated RAW264.7 cells at 10 uM after 24 hrs; settings: Mus musculus; method in brief: as §2

How did the pIC50 [1] turn out when `C=C1C(=O)O[C@@H]2C3O[C@]3(C)CC/C=C(\C)CC[C@@H]12` (stereo not given in full) was run?
The pIC50 was 5.94.

With `C=C1C(=O)[C@@]23CC[C@@H]4[C@](C)(CO)[C@@H](OC(C)=O)CC[C@@]4(C)[C@@H]2[C@@H](O)C[C@@H]1C3` [EXCISUSIN A] as the compound, how does the pIC50 [1] read?
Its pIC50 is 6.05.

And the pIC50 [2]?
Its pIC50 is 6.17.

Which results are given for `C=C1C(=O)[C@@]23CC[C@@H]4C(C)(C)[C@@H](OC(C)=O)C[C@H](O)[C@@]4(C)[C@@H]2[C@@H](O)C[C@@H]1C3` [EXCISUSIN B]?
pIC50 [1]: 6.59; pIC50 [2]: 6.25

What does the source list for `C=C1[C@@H]2C[C@H](O)[C@H]3[C@]4(C)CC[C@@H](O)[C@@](C)(COC(C)=O)[C@H]4CC[C@]3(C2)[C@@H]1O` [EXCISUSIN C]?
pIC50 [1]: < 5.00; Activity [3]: inactive; Activity [4]: inactive; pIC50 [2]: < 5.00

`C=C1C(=O)[C@]23C[C@H]1C[C@H](OC(C)=O)[C@H]2[C@@]1(C)[C@H]([C@@H](O)C3)C(C)(C)[C@@H](O)C[C@@H]1O` [EXCISUSIN D] was tested. Which pIC50 [1] did it give?
The pIC50 was 5.49.

And the pIC50 [2]?
Its pIC50 is 5.54.

Which results are given for `C=C1C(=O)[C@@]23CC[C@H]4[C@@](C)(CCC(=O)[C@@]4(C)COC(C)=O)[C@@H]2[C@@H](O)C[C@@H]1C3` [EXCISUSIN E]?
pIC50 [1]: 5.99; pIC50 [2]: 5.87

`C=C1C(=O)[C@]23C[C@H]1C[C@H](O)[C@H]2[C@]1(C)CC[C@H](OC(C)=O)C(C)(C)[C@H]1[C@@H](O)C3` [INFLEXANIN A] was tested. Which pIC50 [1] did it give?
Its pIC50 is 6.40.

And the pIC50 [2]?
The pIC50 was 6.20.

`C=C1C(=O)[C@]23C[C@H]1C[C@H](O)[C@H]2[C@@]1(C)[C@H]([C@@H](O)C3)C(C)(C)[C@@H](OC(C)=O)C[C@@H]1O` [INFLEXANIN B] was tested. Which pIC50 [1] did it give?
The pIC50 was 5.74.

And the pIC50 [2]?
Its pIC50 is 5.60.

What does the source list for `C=C1[C@@H]2C[C@H](OC(C)=O)[C@@H]3[C@](C2)(C[C@H](O)[C@@H]2C(C)(C)[C@@H](OC(C)=O)C[C@H](O)[C@]23C)[C@@H]1O` [INFLEXARABDONIN A]?
pIC50 [1]: < 5.00; Activity [3]: inactive; Activity [4]: inactive; pIC50 [2]: < 5.00

With `C=C1C(=O)[C@@]23CC[C@@H]4C(C)(C)[C@@H](OC(C)=O)C[C@H](O)[C@@]4(C)[C@@H]2[C@@H](OC(C)=O)C[C@@H]1C3` [INFLEXARABDONIN G] as the compound, how does the pIC50 [1] read?
The pIC50 was 6.62.

And the pIC50 [2]?
Its pIC50 is 6.32.

How did the pIC50 [1] turn out when `C=C1C(=O)[C@]23C[C@H]1C[C@H](O)[C@H]2[C@]1(C)CCC(=O)C(C)(C)[C@H]1[C@@H](O)C3` [INFLEXARABDONIN I] was run?
The pIC50 was 5.94.

What about the pIC50 [2] of the same compound?
The pIC50 was 5.91.

Which results are given for `C=C1C(=O)[C@]23C[C@H]1C[C@H](OC(C)=O)[C@H]2[C@@]1(C)[C@H]([C@@H](O)C3)C(C)(C)[C@@H](OC(C)=O)C[C@@H]1O` [INFLEXINOL]?
pIC50 [1]: 6.36; pIC50 [2]: 6.03

Which results are given for `C=C1C(=O)[C@@]23CC(=O)[C@@H]4C(C)(C)[C@@H](OC(C)=O)C[C@H](O)[C@@]4(C)[C@@H]2[C@@H](OC(C)=O)C[C@@H]1C3` [INFLEXIN]?
pIC50 [1]: 6.64; pIC50 [2]: 6.16

`N=C(N)NN` [PIMAGEDINE] was tested. Which pIC50 [2] did it give?
The pIC50 was 4.49.
